In ChEMBL document CHEMBL3120098, “Structure-activity relationship (SAR) optimization of 6-(indol-2-yl)pyridine-3-sulfonamides: identification of potent, selective, and orally bioavailable small molecules targeting hepatitis C (HCV) NS4B” (J Med Chem, 2014):

Assays:
[1] = Volume of distribution at steady state in cynomolgus monkey at 2.5 mg/kg, iv and 5 mg/kg, po; type: ADME, organism-based, Macaca fascicularis; conditions: in vivo, read-out: Vdss
Cytochrome P450 2C9 = Cytochrome P450 2C9 (Homo sapiens, UniProt P11712); assay: Inhibition of CYP2C9 in human liver microsomes; type: ADME
Chain of Cytochrome P450 2C9 (P11712 whole entry): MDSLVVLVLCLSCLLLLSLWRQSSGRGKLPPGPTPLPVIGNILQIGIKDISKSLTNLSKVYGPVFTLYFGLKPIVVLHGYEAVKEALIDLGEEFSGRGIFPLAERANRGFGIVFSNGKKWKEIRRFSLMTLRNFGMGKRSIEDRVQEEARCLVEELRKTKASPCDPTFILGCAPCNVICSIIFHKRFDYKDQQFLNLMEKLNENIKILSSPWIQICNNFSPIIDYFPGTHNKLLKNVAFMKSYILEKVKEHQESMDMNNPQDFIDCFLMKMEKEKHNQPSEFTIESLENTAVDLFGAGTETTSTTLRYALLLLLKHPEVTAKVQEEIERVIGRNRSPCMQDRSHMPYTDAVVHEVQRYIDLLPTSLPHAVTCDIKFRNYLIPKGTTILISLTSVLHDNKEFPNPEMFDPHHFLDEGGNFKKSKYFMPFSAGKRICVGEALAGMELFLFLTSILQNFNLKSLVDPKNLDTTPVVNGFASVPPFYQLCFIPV

Cytochrome P450 3A4 [2] = target: T1, Cytochrome P450 3A4 (Homo sapiens, UniProt P08684); assay: Induction of CYP3A4 activity in human hepatocytes at 5 uM relative to rifampicin; type: ADME, cell-based, Hepatocyte
T1 sequence (P08684 whole entry): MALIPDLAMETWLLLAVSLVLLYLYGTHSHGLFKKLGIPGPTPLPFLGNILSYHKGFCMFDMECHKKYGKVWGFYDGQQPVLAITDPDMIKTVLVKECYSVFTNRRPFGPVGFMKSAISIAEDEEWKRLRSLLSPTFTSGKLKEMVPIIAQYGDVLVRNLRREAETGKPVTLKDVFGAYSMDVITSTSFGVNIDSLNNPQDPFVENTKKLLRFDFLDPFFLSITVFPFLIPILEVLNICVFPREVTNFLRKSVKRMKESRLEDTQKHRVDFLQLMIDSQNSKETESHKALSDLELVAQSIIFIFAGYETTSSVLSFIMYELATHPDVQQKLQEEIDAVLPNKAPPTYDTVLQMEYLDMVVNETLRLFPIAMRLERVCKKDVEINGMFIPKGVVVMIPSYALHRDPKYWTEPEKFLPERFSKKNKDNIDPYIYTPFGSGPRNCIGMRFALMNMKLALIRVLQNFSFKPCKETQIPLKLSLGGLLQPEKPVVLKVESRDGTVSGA
In short: (§1)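 Cryopreserved cultured human hepatocytes incubated 3 days with compound at several concentrations; CYP3A4 enzyme activity and mRNA expression measured, expressed as percent induction relative to rifampicin.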

[3] = (§2) Oral bioavailability in beagle dog at 5 mg/kg; type: ADME, organism-based, Canis lupus familiaris; conditions: beagle, in vivo
[4] = Clearance in cynomolgus monkey at 2.5 mg/kg, iv; type: ADME, organism-based, Macaca fascicularis; set-up: dose 2.5 mg/kg, route intravenous; conditions: in vivo
[5] = Ratio of EC50 for HCV1b Con1 to plasma concentration in Sprague-Dawley rat at 10 mg/kg, po after 6 hrs
[6] = Ratio of EC50 for HCV1b Con1 to plasma concentration in beagle dog at 5 mg/kg, po after 8 hrs
[7] = Clearance in beagle dog at 2.5 mg/kg, iv; type: ADME, organism-based, Canis lupus familiaris; set-up: dose 2.5 mg/kg, route intravenous; conditions: in vivo
Hepatitis C virus [8] = assay: Antiviral activity against HCV1b Con1 infected in human HuH7 cells assessed as inhibition of viral RNA replication by RT-PCR analysis; type: functional, organism-based, Hepacivirus hominis; conditions: isolate Con1, Huh-7
Rattus norvegicus [9] = organism: Rattus norvegicus; assay: Drug metabolism in bile duct cannulated rat assessed as 6-(3-cyano-5-fluoro-6-(1-hydroxyethyl)-1-(pyrimidin-2-yl)-1H-indol-2-yl)-N-((S)-1,1,1-trifluoropropan-2-yl)pyridine-3-sulfonamide level in plasma; type: ADME, organism-based
[10] = Terminal half life in cynomolgus monkey at 2.5 mg/kg, iv; type: ADME, organism-based, Macaca fascicularis; set-up: dose 2.5 mg/kg, route intravenous; conditions: in vivo, read-out: beta t1/2 (converted)
Rattus norvegicus [11] = organism: Rattus norvegicus; assay: Drug metabolism in bile duct cannulated rat assessed as 6-(3-cyano-5-fluoro-6-(1-hydroxyethyl)-1-(pyrimidin-2-yl)-1H-indol-2-yl)pyridine-3-sulfonamide level in plasma; type: ADME, organism-based
[12] = Ratio of drug level in liver to plasma in Sprague-Dawley rat at 10 mg/kg, po after 6 hrs; type: ADME, organism-based; set-up: dose 10 mg/kg, route oral
In short: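 Male Sprague-Dawley rats, 10 mg/kg PO suspension in 0.4% hydroxypropyl methylcellulose; liver and plasma drug levels measured at 6 h, expressed as liver/plasma ratio.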

[13] = Volume of distribution at steady state in Sprague-Dawley rat at 6 mg/kg, iv and 10 mg/kg, po; type: ADME, organism-based; conditions: in vivo, read-out: Vdss
[14] = Ratio of EC50 for HCV1b Con1 to plasma concentration in cynomolgus monkey at 5 mg/kg, po after 8 hrs
[15] = Terminal half life in Sprague-Dawley rat at 6 mg/kg, iv; type: ADME, organism-based; set-up: dose 6 mg/kg, route intravenous; conditions: in vivo, read-out: beta t1/2 (converted)
Hepatocyte [16] = assay: Induction of CYP3A4 mRNA expression in human hepatocytes at 3 uM relative to rifampicin; type: ADME, cell-based; in short: as §1
[17] = Toxicity in human HuH7 cells assessed as effect on GAPDH mRNA level; type: cell-based, Huh-7
In short: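 Run in parallel with replicon assay in Con1 replicon Huh-7 cells (0.5% DMSO, 37 °C); endogenous GAPDH mRNA quantified by TaqMan RT-PCR; highest concentration tested 10000 nM.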

[18] = Ratio of EC50 for HCV1b Con1 to plasma concentration in Sprague-Dawley rat at 10 mg/kg, po after 8 hrs
Canis familiaris [19] = organism: Canis familiaris; assay: Drug metabolism in bile duct cannulated dog assessed as GSH adduct formation; type: ADME, organism-based, Canis lupus familiaris; conditions: in vivo
[20] = Oral bioavailability in cynomolgus monkey at 5 mg/kg; type: ADME, organism-based, Macaca fascicularis; conditions: in vivo
Hepatocyte [21] = assay: Induction of CYP3A4 mRNA expression in human hepatocytes at 5 uM relative to rifampicin; type: ADME, cell-based; in short: as §1
Rattus norvegicus [22] = assay: Toxicity in rat up to 2000 mg/kg/day; type: organism-based; conditions: in vivo
In short: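 Non-GLP 14-day rat safety study with daily dosing up to 2000 mg/kg/day.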

[23] = (§3) AUC (0 to infinity) in beagle dog at 5 mg/kg, po; type: ADME, organism-based, Canis lupus familiaris, Plasma; set-up: dose 5 mg/kg, route oral, time infinity; conditions: beagle, plasma
[24] = system: Pregnane X receptor (Homo sapiens); assay: Activation of PXR (unknown origin) at 10 uM by reporter gene assay
Hepatitis C virus [25] = assay: Antiviral activity against HCV1a H77S assessed as inhibition of viral replication; type: functional, organism-based, Hepacivirus hominis; conditions: genotype 1a H77S
[26] = Volume of distribution at steady state in beagle dog at 2.5 mg/kg, iv and 5 mg/kg, po; type: ADME, organism-based, Canis lupus familiaris; conditions: in vivo, read-out: Vdss
[27] = Oral bioavailability in Sprague-Dawley rat at 10 mg/kg; type: ADME, organism-based; conditions: in vivo
[28] = Cmax in beagle dog at 5 mg/kg, po; type: ADME, organism-based, Canis lupus familiaris; set-up: dose 5 mg/kg, route oral; conditions: in vivo
Cytochrome P450 3A4 [29] = target: T1, Cytochrome P450 3A4; assay: Induction of CYP3A4 activity in human hepatocytes at 3 uM relative to rifampicin; type: ADME, cell-based, Hepatocyte; in short: as §1
[30] = AUC (0 to infinity) in cynomolgus monkey at 5 mg/kg, po; type: ADME, organism-based, Macaca fascicularis; set-up: time infinity, dose 5 mg/kg, route oral; conditions: plasma
Cytochrome P450 2D6 = Cytochrome P450 2D6 (Homo sapiens, UniProt P10635); assay: Inhibition of CYP2D6 in human liver microsomes; type: ADME
Chain of Cytochrome P450 2D6 (P10635 whole entry): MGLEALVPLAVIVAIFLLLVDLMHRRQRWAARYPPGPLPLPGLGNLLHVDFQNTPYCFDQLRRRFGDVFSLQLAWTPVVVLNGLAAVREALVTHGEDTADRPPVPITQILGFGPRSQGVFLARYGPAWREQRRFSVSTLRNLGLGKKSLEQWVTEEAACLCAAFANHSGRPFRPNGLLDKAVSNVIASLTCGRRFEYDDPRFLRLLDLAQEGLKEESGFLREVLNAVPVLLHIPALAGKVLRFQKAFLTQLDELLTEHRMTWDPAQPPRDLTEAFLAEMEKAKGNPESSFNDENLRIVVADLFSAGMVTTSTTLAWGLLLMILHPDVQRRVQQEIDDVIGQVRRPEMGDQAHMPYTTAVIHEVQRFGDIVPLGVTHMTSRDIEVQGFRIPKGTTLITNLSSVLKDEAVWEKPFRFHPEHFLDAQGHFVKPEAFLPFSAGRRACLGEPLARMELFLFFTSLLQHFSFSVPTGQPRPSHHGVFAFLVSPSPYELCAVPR

[31] = AUC (0 to 6 hrs) in Sprague-Dawley rat at 10 mg/kg, po; type: ADME, organism-based; set-up: time < 6 hr, dose 10 mg/kg, route oral; conditions: plasma
[32] = Cmax in cynomolgus monkey at 5 mg/kg, po; type: ADME, organism-based, Macaca fascicularis; set-up: dose 5 mg/kg, route oral; conditions: in vivo
[33] = Terminal half life in beagle dog at 2.5 mg/kg, iv; type: ADME, organism-based, Canis lupus familiaris; set-up: dose 2.5 mg/kg, route intravenous; conditions: in vivo, read-out: beta t1/2 (converted)
[34] = Clearance in Sprague-Dawley rat at 6 mg/kg, iv; type: ADME, organism-based; set-up: dose 6 mg/kg, route intravenous; conditions: in vivo
[35] = Cmax in Sprague-Dawley rat at 10 mg/kg, po; type: ADME, organism-based; set-up: dose 10 mg/kg, route oral; conditions: in vivo
[36] = AUC (0 to infinity) in Sprague-Dawley rat at 10 mg/kg, po; type: ADME, organism-based; set-up: time infinity, dose 10 mg/kg, route oral; conditions: plasma
Rattus norvegicus [37] = organism: Rattus norvegicus; assay: Drug metabolism in bile duct cannulated rat assessed as 6-(3-cyano-6-ethyl-5-fluoro-1-(pyrimidin-2-yl)-1H-indol-2-yl)pyridine-3-sulfonamide level in plasma; type: ADME, organism-based
Cytochrome P450 3A4 [38] = target: T1, Cytochrome P450 3A4; assay: Inhibition of CYP3A4 in human liver microsomes; type: ADME
Rhesus monkey = assay: Drug metabolism in bile duct cannulated monkey assessed as GSH adduct formation; type: ADME, organism-based, Macaca mulatta; conditions: in vivo
Hepatitis C virus [39] = assay: Antiviral activity against HCV2a JFH-1 infected in human HuH7 cells assessed as inhibition of viral replication; type: functional, organism-based, Hepacivirus hominis; conditions: JFH-1, Huh-7
Cytochrome P450 3A4 [40] = target: T1, Cytochrome P450 3A4; assay: Induction of CYP3A4 activity in human hepatocytes at 10 uM relative to rifampicin; type: ADME, cell-based, Hepatocyte; in short: as §1
Hepatocyte [41] = assay: Induction of CYP3A4 mRNA expression in human hepatocytes at 10 uM relative to rifampicin; type: ADME, cell-based; in short: as §1
Canis familiaris [42] = assay: as §2; type: ADME, organism-based, Canis lupus familiaris; conditions: in vivo
Rattus norvegicus [43] = assay: Drug metabolism in bile duct cannulated rat assessed as 6-(3-cyano-1-cyclobutyl-6-(difluoromethoxy)-5-fluoro-1H-indol-2-yl)pyridine-3-sulfonamide formation in plasma at 5 mg/kg; type: ADME, organism-based; set-up: dose 5 mg/kg; conditions: in vivo
Canis familiaris [44] = assay: as §3; type: ADME, organism-based, Canis lupus familiaris, Plasma; set-up: dose 5 mg/kg, route oral, time infinity; conditions: in vivo

CCc1cc2c(cc1F)c(C#N)c(-c1ccc(S(=O)(=O)N[C@@H](C)C(F)(F)F)cn1)n2-c1ncccn1
Vd [1]: 3.8 L/kg | IC50 (Cytochrome P450 2C9): > 10 µM | Activity (Cytochrome P450 3A4 [2]): 9% | bioavailability [3]: 78% | clearance [4]: 11 mL/min/kg | Ratio [5]: 342 | Ratio [6]: 460 | clearance [7]: 4.6 mL/min/kg | EC50 (Hepatitis C virus [8]): 0.002 µM | Drug metabolism (Rattus norvegicus [9]): Active | half-life [10]: 8 h | Drug metabolism (Rattus norvegicus [11]): Active | Kp at 6 h [12]: 25 | Vd [13]: 3.9 L/kg | Ratio [14]: 50 | half-life [15]: 7.5 h | Activity (Hepatocyte [16]): 9.8% | IC50 [17]: > 10 µM | Ratio [18]: 325 | Drug metabolism (Canis familiaris [19]): Not Active | bioavailability [20]: 18% | Activity (Hepatocyte [21]): 15.4% | Activity (Rattus norvegicus [22]): Non-toxic | AUC(0-inf) [23]: 29 µM·h | Activity [24]: 37% | EC50 (Hepatitis C virus [25]): 0.007 µM | Vd [26]: 2.1 L/kg | bioavailability [27]: 62% | Cmax [28]: 4000 nM | Activity (Cytochrome P450 3A4 [29]): 6% | AUC(0-inf) [30]: 3.1 µM·h | IC50 (Cytochrome P450 2D6): > 10 µM | AUC(0-t) at 6 h [31]: 8.16 µM·h | Cmax [32]: 540 nM | half-life [33]: 8.9 h | clearance [34]: 10.1 mL/min/kg | Cmax [35]: 2400 nM | AUC(0-inf) [36]: 20 µM·h | Drug metabolism (Rattus norvegicus [37]): Active | IC50 (Cytochrome P450 3A4 [38]): > 10 µM | Drug metabolism (Rhesus monkey): Not Active

Cc1cc2c(cc1F)c(C#N)c(-c1ccc(S(=O)(=O)N[C@@H](C)C(F)(F)F)cn1)n2-c1ncc(F)cn1
IC50 (Cytochrome P450 2C9): > 10 µM | Ratio [5]: 187 | EC50 (Hepatitis C virus [8]): 0.004 µM | IC50 [17]: > 10 µM | Activity [24]: 96% | IC50 (Cytochrome P450 2D6): > 10 µM | AUC(0-t) at 6 h [31]: 4.08 µM·h | IC50 (Cytochrome P450 3A4 [38]): > 10 µM

Cc1cc2c(cc1F)c(C#N)c(-c1ccc(S(=O)(=O)N[C@@H](C)C(F)(F)F)cn1)n2-c1ncccn1
IC50 (Cytochrome P450 2C9): > 10 µM | Ratio [5]: 213 | EC50 (Hepatitis C virus [8]): 0.006 µM | EC50 (Hepatitis C virus [39]): 2.2 µM | Activity (Hepatocyte [16]): 39.8% | IC50 [17]: > 10 µM | Activity (Cytochrome P450 3A4 [40]): 3% | Activity [24]: 36% | Activity (Cytochrome P450 3A4 [29]): 7% | Activity (Hepatocyte [41]): 41.5% | IC50 (Cytochrome P450 2D6): > 10 µM | AUC(0-t) at 6 h [31]: 8.91 µM·h | IC50 (Cytochrome P450 3A4 [38]): > 10 µM

C[C@H](NS(=O)(=O)c1ccc(-c2c(C#N)c3cc(F)c(OC(F)F)cc3n2C2CCC2)nc1)C(F)(F)F
F (Canis familiaris [42]): 91% | clearance [4]: 2.2 mL/min/kg | Ratio [5]: 277 | EC50 (Hepatitis C virus [8]): 0.007 µM | half-life [10]: 22 h | Kp at 6 h [12]: 11.4 | half-life [15]: 11 h | IC50 [17]: 9.1 µM | bioavailability [20]: 35% | Drug metabolism (Rattus norvegicus [43]): Active | AUC (Canis familiaris [44]): 24.79 µM·h | bioavailability [27]: 49% | AUC(0-inf) [30]: 24.8 µM·h | AUC(0-t) at 6 h [31]: 13.4 µM·h | half-life [33]: 149 h | clearance [34]: 3 mL/min/kg | AUC(0-inf) [36]: 24.8 µM·h

Cc1cc2c(cc1F)c(C#N)c(-c1ccc(S(=O)(=O)N[C@@H](C)C(F)(F)F)cn1)n2C1CCC1
Ratio [5]: 24 | EC50 (Hepatitis C virus [8]): 0.007 µM | Kp at 6 h [12]: 29.1 | IC50 [17]: > 10 µM | AUC(0-t) at 6 h [31]: 1.1 µM·h

CCc1cc2c(cc1F)c(C#N)c(-c1ccc(S(=O)(=O)N[C@@H](C)C(F)(F)F)cn1)n2C1CCC1
Ratio [5]: 18 | EC50 (Hepatitis C virus [8]): 0.004 µM | Kp at 6 h [12]: 30.6 | IC50 [17]: > 10 µM | AUC(0-t) at 6 h [31]: 0.3 µM·h
